Measured values: ChEMBL document CHEMBL1152649, “Synthesis, cytotoxicity and human telomerase inhibition activities of a series of 1,2-heteroannelated anthraquinones and anthra[1,2-d]imidazole-6,11-dione homologues” (2009)

Assays:
OVCAR-5 = assay: Antiproliferative activity against human OVCAR5 cells assessed as cell growth at 10 uM; assay type: functional; conditions: read-out: Activity
Outline: (§1)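 NCI 60 cell line panel, single-dose screen (10^-5 M) run by the developmental therapeutics program protocol. Results are given as growth percent of treated cells relative to untreated control cells for each line.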

SK-MEL-2 = assay: Antiproliferative activity against human SK-MEL-2 cells assessed as cell growth at 10 uM; assay type: functional; conditions: read-out: Activity; outline: as §1
[1] = target: Telomerase reverse transcriptase (Homo sapiens) (UniProt O14746); assay: Inhibition of TERT in human H1299 cells assessed as residual transcriptional activity at 10 uM after 24 hrs by SEAP reporter gene assay; values are per cent of control
Sequence of Telomerase reverse transcriptase (Homo sapiens) (O14746 whole entry): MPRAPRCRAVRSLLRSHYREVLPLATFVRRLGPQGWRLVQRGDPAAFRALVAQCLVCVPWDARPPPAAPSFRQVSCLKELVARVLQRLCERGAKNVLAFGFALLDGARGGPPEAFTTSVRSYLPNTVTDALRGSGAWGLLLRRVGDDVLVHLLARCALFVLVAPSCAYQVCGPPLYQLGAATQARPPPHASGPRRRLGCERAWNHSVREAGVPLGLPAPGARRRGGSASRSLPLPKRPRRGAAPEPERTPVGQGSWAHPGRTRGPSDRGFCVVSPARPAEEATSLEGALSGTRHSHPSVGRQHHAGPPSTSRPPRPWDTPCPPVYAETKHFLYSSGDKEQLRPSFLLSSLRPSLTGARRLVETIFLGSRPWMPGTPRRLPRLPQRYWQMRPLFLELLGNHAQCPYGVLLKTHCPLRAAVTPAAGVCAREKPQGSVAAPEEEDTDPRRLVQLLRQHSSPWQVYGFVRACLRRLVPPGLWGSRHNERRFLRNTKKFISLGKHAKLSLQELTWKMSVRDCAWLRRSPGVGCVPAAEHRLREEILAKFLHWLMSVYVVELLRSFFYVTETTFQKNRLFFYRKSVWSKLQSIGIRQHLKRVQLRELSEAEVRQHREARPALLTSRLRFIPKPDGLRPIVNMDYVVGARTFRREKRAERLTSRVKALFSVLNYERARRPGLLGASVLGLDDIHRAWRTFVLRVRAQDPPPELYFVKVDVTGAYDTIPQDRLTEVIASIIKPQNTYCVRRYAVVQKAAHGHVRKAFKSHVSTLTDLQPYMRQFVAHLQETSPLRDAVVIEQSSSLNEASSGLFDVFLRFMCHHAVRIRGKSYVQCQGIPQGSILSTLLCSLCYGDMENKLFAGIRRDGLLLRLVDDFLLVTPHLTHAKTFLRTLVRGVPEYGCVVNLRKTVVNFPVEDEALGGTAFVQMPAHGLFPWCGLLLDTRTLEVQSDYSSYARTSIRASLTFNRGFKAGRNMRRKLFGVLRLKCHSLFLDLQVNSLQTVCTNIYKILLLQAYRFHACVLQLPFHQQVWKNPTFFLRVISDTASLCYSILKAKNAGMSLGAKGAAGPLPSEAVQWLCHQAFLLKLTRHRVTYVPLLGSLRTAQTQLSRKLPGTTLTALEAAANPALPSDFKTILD

[2] = Antiproliferative activity against human Hs 578T cells assessed as cell growth at 10 uM; assay type: functional; conditions: read-out: Activity; outline: as §1
SF-268 = assay: Antiproliferative activity against human SF268 cells assessed as cell growth at 10 uM; assay type: functional; conditions: read-out: Activity; outline: as §1
TK-10 = assay: Antiproliferative activity against human TK10 cells assessed as cell growth at 10 uM; assay type: functional; conditions: read-out: Activity
Outline: (§2)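 NCI 60 cell line panel, single dose (10^-5 M), run per the Developmental Therapeutics Program protocol (one dose mean graph). Each result is the growth percentage of treated cells relative to untreated control cells.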

SN12C = assay: Antiproliferative activity against human SN12C cells assessed as cell growth at 10 uM; assay type: functional; conditions: read-out: Activity; outline: as §1
A498 = assay: Antiproliferative activity against human A498 cells assessed as cell growth at 10 uM; assay type: functional; conditions: read-out: Activity; outline: as §1
LOX IMVI = assay: Antiproliferative activity against human LOXIMVI cells assessed as cell growth at 10 uM; assay type: functional; conditions: read-out: Activity; outline: as §1
OVCAR-4 = assay: Antiproliferative activity against human OVCAR4 cells assessed as cell growth at 10 uM; assay type: functional; conditions: read-out: Activity; outline: as §1
Malme-3M = assay: Antiproliferative activity against human MALME-3M cells assessed as cell growth at 10 uM; assay type: functional; conditions: read-out: Activity; outline: as §1
MDA-MB-435 = assay: Antiproliferative activity against human MDA-MB-435 cells assessed as cell growth at 10 uM; assay type: functional; conditions: read-out: Activity; outline: as §1
CAKI-1 = assay: Antiproliferative activity against human Caki1 cells assessed as cell growth at 10 uM; assay type: functional; conditions: read-out: Activity; outline: as §1
SNB-19 = assay: Antiproliferative activity against human SNB19 cells assessed as cell growth at 10 uM; assay type: functional; conditions: read-out: Activity; outline: as §1
OVCAR-8 = assay: Antiproliferative activity against human OVCAR8 cells assessed as cell growth at 10 uM; assay type: functional; conditions: read-out: Activity; outline: as §1
[3] = Cytotoxicity against human H1299 cells at 1 uM after 48 hrs by MTT assay; assay type: functional; conditions: NCI-H1299, 48 h
Outline: (§3)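 H1299 non-small cell lung cancer cells were grown in RPMI 1640 with 10% FBS, penicillin and streptomycin at 37 °C under 5% CO2. About 2 × 10³ cells per well were seeded and left 24 h. Compounds were dissolved fresh in DMSO, diluted into complete medium and applied for 48 h. MTT was then added for 4 h at 37 °C, followed by lysis buffer (20% SDS, 50% DMF) for 16 h, and absorbance was read at 550 nm.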

NCI-H522 = assay: Antiproliferative activity against human NCI-H522 cells assessed as cell growth at 10 uM; assay type: functional; conditions: read-out: Activity; outline: as §1
[4] = Cytotoxicity against human H1299 cells at 100 uM after 48 hrs by MTT assay; assay type: functional; conditions: NCI-H1299, 48 h; outline: as §3
HCT-116 = assay: Antiproliferative activity against human HCT116 cells assessed as cell growth at 10 uM; assay type: functional; conditions: read-out: Activity; outline: as §1
HCC 2998 = assay: Antiproliferative activity against human HCC2998 cells assessed as cell growth at 10 uM; assay type: functional; conditions: read-out: Activity; outline: as §1
UO-31 = assay: Antiproliferative activity against human UO31 cells assessed as cell growth at 10 uM; assay type: functional; conditions: read-out: Activity; outline: as §2
SF-295 = assay: Antiproliferative activity against human SF295 cells assessed as cell growth at 10 uM; assay type: functional; conditions: read-out: Activity; outline: as §1
786-0 = assay: Antiproliferative activity against human 786-0 cells assessed as cell growth at 10 uM; assay type: functional; conditions: read-out: Activity; outline: as §1
[5] = Cytotoxicity against human H1299 cells at 10 uM after 48 hrs by MTT assay; assay type: functional; conditions: NCI-H1299, 48 h; outline: as §3
NCI-H322M = assay: Antiproliferative activity against human NCI-H322M cells assessed as cell growth at 10 uM; assay type: functional; conditions: read-out: Activity; outline: as §1
SNB-75 = assay: Antiproliferative activity against human SNB75 cells assessed as cell growth at 10 uM; assay type: functional; conditions: read-out: Activity; outline: as §2
SK-MEL-5 = assay: Antiproliferative activity against human SK-MEL-5 cells assessed as cell growth at 10 uM; assay type: functional; conditions: read-out: Activity; outline: as §1
A549 = assay: Antiproliferative activity against human A549 cells assessed as cell growth at 10 uM; assay type: functional; conditions: read-out: Activity; outline: as §1
NCI/ADR-RES = assay: Antiproliferative activity against human NCI/ADR-RES cells assessed as cell growth at 10 uM; assay type: functional; conditions: read-out: Activity; outline: as §1
COLO 205 = assay: Antiproliferative activity against human COLO205 cells assessed as cell growth at 10 uM; assay type: functional; conditions: read-out: Activity; outline: as §1
SK-MEL-28 = assay: Antiproliferative activity against human SK-MEL-28 cells assessed as cell growth at 10 uM; assay type: functional; conditions: read-out: Activity; outline: as §1
NCI-H23 = assay: Antiproliferative activity against human NCI-H23 cells assessed as cell growth at 10 uM; assay type: functional; conditions: read-out: Activity; outline: as §1
M14 = assay: Antiproliferative activity against human M14 cells assessed as cell growth at 10 uM; assay type: functional; conditions: read-out: Activity; outline: as §1
MDA-MB-231 = assay: Antiproliferative activity against human MDA-MB-231 cells assessed as cell growth at 10 uM; assay type: functional; conditions: read-out: Activity; outline: as §1
K562 = assay: Antiproliferative activity against human K562 cells assessed as cell growth at 10 uM; assay type: functional; conditions: read-out: Activity; outline: as §1
SR = assay: Antiproliferative activity against human SR cells assessed as cell growth at 10 uM; assay type: functional; conditions: read-out: Activity; outline: as §2
HL-60(TB) = assay: Antiproliferative activity against human HL-60(TB) cells assessed as cell growth at 10 uM; assay type: functional; conditions: read-out: Activity
Outline: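 NCI Developmental Therapeutics Program 60-cell-line one-dose screen at 10^-5 M. Readout is growth percentage of treated cells relative to untreated control cells.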

T47D = assay: Antiproliferative activity against human T47D cells assessed as cell growth at 10 uM; assay type: functional; conditions: read-out: Activity; outline: as §2
OVCAR-3 = assay: Antiproliferative activity against human OVCAR-3 cells assessed as cell growth at 10 uM; assay type: functional; conditions: read-out: Activity; outline: as §1
NCI-H460 = assay: Antiproliferative activity against human NCI-H460 cells assessed as cell growth at 10 uM; assay type: functional; conditions: read-out: Activity; outline: as §1
UACC-257 = assay: Antiproliferative activity against human UACC257 cells assessed as cell growth at 10 uM; assay type: functional; conditions: read-out: Activity; outline: as §2
U-251 = assay: Antiproliferative activity against human U251 cells assessed as cell growth at 10 uM; assay type: functional; conditions: read-out: Activity; outline: as §2
ACHN = assay: Antiproliferative activity against human ACHN cells assessed as cell growth at 10 uM; assay type: functional; conditions: read-out: Activity; outline: as §1
PC-3 = assay: Antiproliferative activity against human PC3 cells assessed as cell growth at 10 uM; assay type: functional; conditions: read-out: Activity; outline: as §1
CCRF-CEM = assay: Antiproliferative activity against human CCRF-CEM cells assessed as cell growth at 10 uM; assay type: functional; conditions: read-out: Activity; outline: as §1
HOP-92 = assay: Antiproliferative activity against human HOP92 cells assessed as cell growth at 10 uM; assay type: functional; conditions: read-out: Activity; outline: as §1
[6] = Antiproliferative activity against human RPMI8266 cells assessed as cell growth at 10 uM; assay type: functional; conditions: read-out: Activity; outline: as §1

O=C1c2ccccc2C(=O)c2c1ccc1nccnc21
growth at 10 µM (OVCAR-5): 107% | growth at 10 µM (SK-MEL-2): 6.66% | residual activity [1]: 26% | growth at 10 µM [2]: 76.8% | growth at 10 µM (SF-268): 68% | growth at 10 µM (TK-10): 127% | growth at 10 µM (SN12C): 64.7% | growth at 10 µM (A498): 98.8% | growth at 10 µM (LOX IMVI): 44.2% | growth at 10 µM (OVCAR-4): 94.2% | growth at 10 µM (Malme-3M): 181% | growth at 10 µM (MDA-MB-435): 102% | growth at 10 µM (CAKI-1): 87.9% | growth at 10 µM (SNB-19): 87.3% | growth at 10 µM (OVCAR-8): 47.5% | viability at 1 µM [3]: 98% | growth at 10 µM (NCI-H522): 24.1% | viability at 100 µM [4]: 6% | growth at 10 µM (HCT-116): 53.3% | growth at 10 µM (HCC 2998): -7.15% | growth at 10 µM (UO-31): 51.5% | growth at 10 µM (SF-295): 80.8% | growth at 10 µM (786-0): 28.4% | viability at 10 µM [5]: 13% | growth at 10 µM (NCI-H322M): 96.3% | growth at 10 µM (SNB-75): 105% | growth at 10 µM (SK-MEL-5): 66.6% | growth at 10 µM (A549): 47.1% | growth at 10 µM (NCI/ADR-RES): 68% | growth at 10 µM (COLO 205): 71.6% | growth at 10 µM (SK-MEL-28): 97.5% | growth at 10 µM (NCI-H23): 65.1% | growth at 10 µM (M14): 59.8% | growth at 10 µM (MDA-MB-231): 81.4% | growth at 10 µM (K562): 37.2% | growth at 10 µM (SR): 82.9% | growth at 10 µM (HL-60(TB)): 102% | growth at 10 µM (T47D): 85.2% | growth at 10 µM (OVCAR-3): 71.7% | growth at 10 µM (NCI-H460): 31.7% | growth at 10 µM (UACC-257): 91.1% | growth at 10 µM (U-251): 63.5% | growth at 10 µM (ACHN): 46.5%

N#Cc1ccc(-c2nc3ccc4c(c3[nH]2)C(=O)c2ccccc2C4=O)cc1
growth at 10 µM (OVCAR-5): 98.1% | growth at 10 µM (PC-3): 109% | growth at 10 µM (SK-MEL-2): 22.5% | residual activity [1]: 83% | growth at 10 µM [2]: 102% | growth at 10 µM (SF-268): 99.2% | growth at 10 µM (TK-10): 180% | growth at 10 µM (SN12C): 105% | growth at 10 µM (A498): 96.2% | growth at 10 µM (LOX IMVI): 101% | growth at 10 µM (OVCAR-4): 101% | growth at 10 µM (Malme-3M): 201% | growth at 10 µM (MDA-MB-435): 113% | growth at 10 µM (CAKI-1): 110% | growth at 10 µM (SNB-19): 97.8% | growth at 10 µM (OVCAR-8): 98.9% | viability at 1 µM [3]: 80% | growth at 10 µM (NCI-H522): 141% | viability at 100 µM [4]: 19% | growth at 10 µM (HCT-116): 79.8% | growth at 10 µM (HCC 2998): 74.7% | growth at 10 µM (UO-31): 80.4% | growth at 10 µM (SF-295): 120% | growth at 10 µM (786-0): 124% | viability at 10 µM [5]: 77% | growth at 10 µM (NCI-H322M): 127% | growth at 10 µM (SNB-75): 63.2% | growth at 10 µM (SK-MEL-5): 103% | growth at 10 µM (A549): 106% | growth at 10 µM (CCRF-CEM): 117% | growth at 10 µM (NCI/ADR-RES): 102% | growth at 10 µM (COLO 205): 113% | growth at 10 µM (HOP-92): 56.2% | growth at 10 µM (SK-MEL-28): 115% | growth at 10 µM (NCI-H23): 90.9% | growth at 10 µM (M14): 243% | growth at 10 µM (MDA-MB-231): 87.1% | growth at 10 µM [6]: 114% | growth at 10 µM (K562): 54.9% | growth at 10 µM (SR): 84.1% | growth at 10 µM (HL-60(TB)): 145% | growth at 10 µM (T47D): 85.1% | growth at 10 µM (OVCAR-3): 111% | growth at 10 µM (NCI-H460): 105% | growth at 10 µM (UACC-257): 105% | growth at 10 µM (U-251): 112% | growth at 10 µM (ACHN): 111%
